Laboratory results published in ChEMBL document CHEMBL1152188, “Alpha-S-GalCer: synthesis and evaluation for iNKT cell stimulation” (Bioorg Med Chem Lett, 2008).
Calls of active or inactive are those of the source.

Assays:
Mus musculus [1] = experiment: Activation of iNKT cells in C57BL/6 mouse assessed as cell frequency at 5 or 10 ug, ip by FACS analysis; type: functional, organism-based
Procedure, shortened: (§1)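 Lipid given intraperitoneally to NOD or C57Bl/6 mice in PBS with […] Tween-20 (200 μg/mL). iNKT cell frequency and intracellular cytokine expression read by flow cytometry (FACS).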

iNKT [2] = experiment: Induction of cell proliferation in NOD mouse iNKT cells at 100 ng/mL after 24 hrs by CFSE dilution; type: functional, cell-based
Procedure, shortened: (§2)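 Splenocytes isolated from NOD or C57Bl/6 mice, labeled with CFSE and stimulated with the glycolipid in vitro. Proliferation read as CFSE dilution at 24 and 48 h.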

iNKT [3] = experiment: Induction of cytokine expression in NOD mouse iNKT cells at 200 ng/mL after 24 hrs by intracellular staining for IFN-gamma; type: functional, cell-based
Procedure, shortened: (§3)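 Splenocytes from NOD or C57Bl/6 mice, CFSE-labeled and stimulated in vitro with the glycolipid. Cytokine induction measured by intracellular IFNγ staining at 24 and 48 h.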

iNKT [4] = experiment: Induction of cytokine expression in C57BL/6 mouse iNKT cells at 100 ng/mL after 48 hrs by intracellular staining for IFN-gamma; type: functional, cell-based; procedure, shortened: as §3
iNKT [5] = experiment: Induction of cytokine expression in NOD mouse iNKT cells at 100 ng/mL after 24 hrs by intracellular staining for IFN-gamma; type: functional, cell-based; procedure, shortened: as §3
iNKT [6] = experiment: Induction of cell proliferation in NOD mouse iNKT cells at 100 ng/mL after 48 hrs by CFSE dilution; type: functional, cell-based; procedure, shortened: as §2
iNKT [7] = experiment: Induction of cytokine expression in NOD mouse iNKT cells at 100 ng/mL after 48 hrs by intracellular staining for IFN-gamma; type: functional, cell-based; procedure, shortened: as §3
iNKT [8] = experiment: Induction of cell proliferation in C57BL/6 mouse iNKT cells at 200 ng/mL after 48 hrs by CFSE dilution; type: functional, cell-based; procedure, shortened: as §2
iNKT [9] = experiment: Induction of cell proliferation in C57BL/6 mouse iNKT cells at 200 ng/mL after 24 hrs by CFSE dilution; type: functional, cell-based; procedure, shortened: as §2
iNKT [10] = experiment: Induction of cytokine expression in C57BL/6 mouse iNKT cells at 100 ng/mL after 24 hrs by intracellular staining for IFN-gamma; type: functional, cell-based; procedure, shortened: as §3
iNKT [11] = experiment: Induction of cytokine expression in C57BL/6 mouse iNKT cells at 200 ng/mL after 24 hrs by intracellular staining for IFN-gamma; type: functional, cell-based; procedure, shortened: as §3
Mus musculus [12] = experiment: Activation of iNKT cells in NOD mouse assessed as cell frequency at 5 or 10 ug, ip by FACS analysis; type: functional, organism-based; procedure, shortened: as §1
iNKT [13] = experiment: Induction of cell proliferation in NOD mouse iNKT cells at 200 ng/mL after 24 hrs by CFSE dilution; type: functional, cell-based; procedure, shortened: as §2
Mus musculus [14] = experiment: Activation of iNKT cells in NOD mouse assessed as intracellular cytokine expression at 5 or 10 ug, ip by FACS analysis; type: functional, organism-based; procedure, shortened: as §1
iNKT [15] = experiment: Induction of cell proliferation in NOD mouse iNKT cells at 200 ng/mL after 48 hrs by CFSE dilution; type: functional, cell-based; procedure, shortened: as §2
iNKT [16] = experiment: Induction of cytokine expression in NOD mouse iNKT cells at 200 ng/mL after 48 hrs by intracellular staining for IFN-gamma; type: functional, cell-based; procedure, shortened: as §3
iNKT [17] = experiment: Induction of cell proliferation in C57BL/6 mouse iNKT cells at 100 ng/mL after 48 hrs by CFSE dilution; type: functional, cell-based; procedure, shortened: as §2
iNKT [18] = experiment: Induction of cytokine expression in C57BL/6 mouse iNKT cells at 200 ng/mL after 48 hrs by intracellular staining for IFN-gamma; type: functional, cell-based; procedure, shortened: as §3
Mus musculus [19] = experiment: Activation of iNKT cells in C57BL/6 mouse assessed as intracellular cytokine expression at 5 or 10 ug, ip by FACS analysis; type: functional, organism-based; procedure, shortened: as §1
iNKT [20] = experiment: Induction of cell proliferation in C57BL/6 mouse iNKT cells at 100 ng/mL after 24 hrs by CFSE dilution; type: functional, cell-based; procedure, shortened: as §2

Measured: Activity

CCCCCCCCCCCCCCCCCCCCCCCCCC(=O)N[C@@H](CS[C@H]1O[C@H](CO)[C@H](O)[C@H](O)[C@H]1O)[C@H](O)[C@H](O)CCCCCCCCCCCCCC
inactive: Mus musculus [1] | iNKT [2] | iNKT [3] | iNKT [4] | iNKT [5] | iNKT [6] | iNKT [7] | iNKT [8] | iNKT [9] | iNKT [10] | iNKT [11] | Mus musculus [12] | iNKT [13] | Mus musculus [14] | iNKT [15] | iNKT [16] | iNKT [17] | iNKT [18] | Mus musculus [19] | iNKT [20]
